Assay [1] can be described thus: Inhibition of bocillin FL binding to Escherichia coli MC4100 penicillin-binding protein 3. The method, boiled down: (§1)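 Isolated E. coli MC4100 PBPs were competed with 10 drug concentrations from 0.016 μg/ml to 8 μg/ml, then labeled with Bocillin FL. Fluorescent PBP bands were imaged. IC50 is the concentration giving 50% inhibition of Bocillin FL binding to each PBP relative to a no-drug control.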

Assay [2] concerns the target T1, Cell shape peptidoglycan synthetase penicillin-binding protein 2 (Escherichia coli, UniProt Q2TL65).
T1 sequence (Q2TL65 whole entry): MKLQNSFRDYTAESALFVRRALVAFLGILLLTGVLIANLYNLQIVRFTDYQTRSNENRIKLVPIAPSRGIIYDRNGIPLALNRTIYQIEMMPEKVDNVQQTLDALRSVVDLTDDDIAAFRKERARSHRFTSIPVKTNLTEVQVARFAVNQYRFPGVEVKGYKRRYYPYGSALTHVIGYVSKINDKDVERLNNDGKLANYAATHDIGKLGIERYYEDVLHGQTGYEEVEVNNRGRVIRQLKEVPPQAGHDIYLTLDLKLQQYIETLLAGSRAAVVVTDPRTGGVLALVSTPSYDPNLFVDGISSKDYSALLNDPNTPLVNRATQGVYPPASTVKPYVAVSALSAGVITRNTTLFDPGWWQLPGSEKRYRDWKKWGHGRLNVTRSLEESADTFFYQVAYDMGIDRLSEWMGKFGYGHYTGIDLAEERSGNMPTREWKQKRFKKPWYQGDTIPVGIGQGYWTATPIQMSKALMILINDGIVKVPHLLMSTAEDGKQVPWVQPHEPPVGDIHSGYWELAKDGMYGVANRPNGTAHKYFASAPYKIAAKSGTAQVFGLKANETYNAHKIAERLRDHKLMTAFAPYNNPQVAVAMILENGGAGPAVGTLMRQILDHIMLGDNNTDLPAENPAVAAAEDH
In words: Inhibition of bocillin FL binding to Escherichia coli MC4100 penicillin-binding protein 2. The method in brief:
(§2)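 Isolated E. coli MC4100 PBPs; competition with drug at 10 concentrations, 0.016 μg/ml to 8 μg/ml, then Bocillin FL labeling. Gel bands visualized by imaging. IC50 is the concentration giving 50% inhibition of Bocillin FL binding relative to a no-drug control.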

Assay [3] can be described thus: Inhibition of bocillin FL binding to Escherichia coli MC4100 penicillin-binding protein 1a. The method in brief: as §2
Assay [4] has as its target T2, MecA (Staphylococcus aureus, UniProt Q7DHH4).
T2 sequence (Q7DHH4 whole entry): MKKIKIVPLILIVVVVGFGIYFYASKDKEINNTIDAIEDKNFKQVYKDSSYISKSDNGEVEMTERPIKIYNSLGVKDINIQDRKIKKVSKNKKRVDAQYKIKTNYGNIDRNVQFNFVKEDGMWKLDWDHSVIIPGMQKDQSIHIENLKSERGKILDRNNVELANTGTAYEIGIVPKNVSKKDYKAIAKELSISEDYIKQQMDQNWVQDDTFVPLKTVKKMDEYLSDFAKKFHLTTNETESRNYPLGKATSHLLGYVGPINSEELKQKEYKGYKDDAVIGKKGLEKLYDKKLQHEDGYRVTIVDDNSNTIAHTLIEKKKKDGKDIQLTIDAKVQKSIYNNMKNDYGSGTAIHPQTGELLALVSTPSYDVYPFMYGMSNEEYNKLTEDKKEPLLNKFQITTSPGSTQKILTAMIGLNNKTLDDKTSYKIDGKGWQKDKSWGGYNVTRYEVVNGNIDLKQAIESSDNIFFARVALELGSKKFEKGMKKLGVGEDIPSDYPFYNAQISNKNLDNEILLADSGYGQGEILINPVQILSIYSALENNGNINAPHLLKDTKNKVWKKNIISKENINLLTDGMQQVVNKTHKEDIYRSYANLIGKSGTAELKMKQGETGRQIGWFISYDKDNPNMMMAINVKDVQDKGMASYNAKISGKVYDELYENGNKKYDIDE
In words: Inhibition of bocillin FL binding to methicillin-resistant Staphylococcus aureus OC 3726 penicillin-binding protein 2a. The method, boiled down: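 OC 3726 membranes were first preincubated with 1 mg/ml clavulanic acid to saturate all PBPs except PBP2a. Drug was then added (0.16 μg/ml to 50 μg/ml), followed by Bocillin FL labeling and fluorescence imaging. IC50 is 50% inhibition of PBP2a labeling compared with the no-drug (0 μg/ml) sample.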

In assay [5] the test system is Streptococcus pneumoniae. In words: Antibacterial activity against penicillin-resistant Streptococcus pneumoniae OC 8819 by CLSI method. It is filed as functional.
The nature of assay [6]: Inhibition of bocillin FL binding to Escherichia coli MC4100 penicillin-binding protein 4. The method in brief: as §1
The subject of assay [7] is Escherichia coli. In words: Antibacterial activity against Escherichia coli MC4100 by CLSI method. It is filed as functional.
The nature of assay [8]: Inhibition of bocillin FL binding to Escherichia coli MC4100 penicillin-binding protein 6. The method, boiled down:
as §1

Assay [9] in a line: Inhibition of bocillin FL binding to Escherichia coli MC4100 penicillin-binding protein 5. The method, boiled down: as §1
A short description of assay [10]: Inhibition of bocillin FL binding to Escherichia coli MC4100 penicillin-binding protein 1b. The method, boiled down:
as §1

The nature of assay [11]: Inhibition of bocillin FL binding to penicillin-resistant Streptococcus pneumoniae OC 8819 penicillin-binding protein 3. The method in brief:
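Whole S. pneumoniae cells were used rather than isolated membranes. Cells were competed with drug and then labeled with Bocillin FL, and PBP bands were visualized by fluorescence imaging. IC50 is the drug concentration that inhibits Bocillin FL binding to each PBP by 50% relative to a no-drug control.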

The test system of assay [12] is Staphylococcus aureus. Put plainly: Antibacterial activity against methicillin-resistant Staphylococcus aureus OC 3726 by CLSI method. The class given is functional.
Assay [13] is described as follows: Inhibition of bocillin FL binding to Pseudomonas aeruginosa PAO1 penicillin-binding protein 1a. The method, boiled down:
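P. aeruginosa PAO1 PBPs were isolated and competed with 10 drug concentrations from 0.06 μg/ml to 32 μg/ml before Bocillin FL labeling. Bands were detected by fluorescence imaging. IC50 was taken as 50% inhibition of Bocillin FL binding versus the no-drug sample.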

SMILES strings stand for the structures. ≈ marks a conversion by molar mass, not a printed value.

In general, IC50 refers to the concentration that inhibits the measured activity by half. A word on the MIC: it is the lowest concentration that inhibits growth of the organism.

With `CO/N=C(\C(=O)N[C@@H]1C(=O)N2C(C(=O)O)=C(CSc3nc(=O)c(O)nn3C)CS[C@H]12)c1csc(N)n1` (stereo in doubt) [CEFTRIAXONE], the IC50 is less than 0.01 µg/mL in assay [1]; 361 nM in [2]; 0.2 µg/mL (≈ 0.361 µM) in [3]; greater than 90.2 µM in assay [4]; 0.4 µg/mL (≈ 0.721 µM) in assay [6]; greater than 8 µg/mL in assay [8]. Moreover, the IC50 in assay [9] amounted to 6 µg/mL (≈ 10.8 µM); in assay [10], 0.5 µg/mL (≈ 0.902 µM); in [11], 0.01 µg/mL (≈ 0.018 µM). The MIC is 8 µg/mL (≈ 14.4 µM) in assay [5], 0.06 µg/mL (≈ 0.108 µM) in assay [7] and greater than 64 µg/mL in assay [12].

With `Nc1nc(/C(=N/O)C(=O)N[C@@H]2C(=O)N3C(C(=O)O)=C(/C=C4\CCN([C@@H]5CCNC5)C4=O)CS[C@H]23)ns1` [CEFTOBIPROLE], the IC50 in [1] was 0.2 µg/mL (≈ 0.374 µM); in assay [13] it was 0.1 µg/mL (≈ 0.187 µM); in [2], 374 nM; in [3] it was 0.3 µg/mL (≈ 0.561 µM); in assay [4], 1.68 µM; in assay [6], 0.5 µg/mL (≈ 0.935 µM). For the same compound, the IC50 is 3 µg/mL (≈ 5.61 µM) in assay [8], greater than 8 µg/mL in [9], 8 µg/mL (≈ 15 µM) in assay [10] and 0.01 µg/mL (≈ 0.0187 µM) in assay [11]. Further, the minimal inhibitory concentration (MIC) in assay [5] stood at 1 µg/mL (≈ 1.87 µM); in assay [7], 0.03 µg/mL (≈ 0.0561 µM); in assay [12], 2 µg/mL (≈ 3.74 µM).

For `CC(C)(O/N=C(\C(=O)N[C@@H]1C(=O)N2C(C(=O)[O-])=C(C[n+]3ccccc3)CS[C@H]12)c1csc(N)n1)C(=O)O` [CEFTAZIDIME], the IC50 in assay [1] was 0.07 µg/mL (≈ 0.128 µM); in [13], 0.2 µg/mL (≈ 0.366 µM); in assay [2], 7320 nM; in [3] it was 1.1 µg/mL (≈ 2.01 µM); in assay [4], greater than 91.5 µM; in assay [6] it was greater than 4 µg/mL. Besides, the IC50 in assay [8] was greater than 4 µg/mL; in [9] it was greater than 4 µg/mL; in [10], 1.1 µg/mL (≈ 2.01 µM). Moreover, the MIC is 0.12 µg/mL (≈ 0.22 µM) in [7] and greater than 128 µg/mL in [12].
